Source: ChEMBL document CHEMBL2424622, “Development of amino-pyrimidine inhibitors of c-Jun N-terminal kinase (JNK): kinase profiling guided optimization of a 1,2,3-benzotriazole lead” (Bioorg Med Chem Lett, 2013)

How the values were obtained:
[1] = target: T1, Tyrosine-protein kinase Mer (Homo sapiens) (UniProt Q12866); assay: Competitive binding affinity to MERTK (unknown origin) at 10 uM in presence of ATP relative to control
T1 sequence (whole entry): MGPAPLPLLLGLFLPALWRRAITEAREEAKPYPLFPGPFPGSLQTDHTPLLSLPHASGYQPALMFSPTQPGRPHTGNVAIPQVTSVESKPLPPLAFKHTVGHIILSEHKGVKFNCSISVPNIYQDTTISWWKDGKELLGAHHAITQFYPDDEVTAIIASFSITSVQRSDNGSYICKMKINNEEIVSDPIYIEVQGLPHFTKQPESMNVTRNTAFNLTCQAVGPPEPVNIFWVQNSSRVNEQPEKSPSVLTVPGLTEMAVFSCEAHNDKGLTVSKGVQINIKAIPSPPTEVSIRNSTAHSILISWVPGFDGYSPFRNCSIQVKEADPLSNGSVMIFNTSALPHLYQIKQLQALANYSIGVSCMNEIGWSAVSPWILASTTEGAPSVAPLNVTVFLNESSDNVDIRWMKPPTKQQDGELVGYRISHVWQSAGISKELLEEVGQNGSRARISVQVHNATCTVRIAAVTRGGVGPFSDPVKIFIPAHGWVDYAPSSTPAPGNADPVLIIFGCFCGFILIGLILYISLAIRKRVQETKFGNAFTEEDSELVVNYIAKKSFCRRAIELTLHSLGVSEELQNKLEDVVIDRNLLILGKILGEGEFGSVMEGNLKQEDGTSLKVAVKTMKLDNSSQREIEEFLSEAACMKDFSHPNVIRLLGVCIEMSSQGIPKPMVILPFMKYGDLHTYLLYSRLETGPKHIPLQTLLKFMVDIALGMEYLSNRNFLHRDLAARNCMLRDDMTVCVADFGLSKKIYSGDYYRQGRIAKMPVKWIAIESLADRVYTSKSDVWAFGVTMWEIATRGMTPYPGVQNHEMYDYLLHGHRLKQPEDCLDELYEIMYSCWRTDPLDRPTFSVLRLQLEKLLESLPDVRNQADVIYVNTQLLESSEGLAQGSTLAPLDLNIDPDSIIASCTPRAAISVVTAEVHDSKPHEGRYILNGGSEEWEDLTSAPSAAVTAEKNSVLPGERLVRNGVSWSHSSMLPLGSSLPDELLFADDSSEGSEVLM
Summary of the method: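 In vitro ATP-site competition binding assay across a diverse panel of 128 kinases, with compound tested at a single concentration. Kinase selectivity scores (S15) were calculated from the panel profiles.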

[2] = target: T2, Mitogen-activated protein kinase 15 (Homo sapiens) (UniProt Q8TD08); assay: Competitive binding affinity to ERK8 (unknown origin) at 10 uM in presence of ATP relative to control
T2 sequence (whole entry): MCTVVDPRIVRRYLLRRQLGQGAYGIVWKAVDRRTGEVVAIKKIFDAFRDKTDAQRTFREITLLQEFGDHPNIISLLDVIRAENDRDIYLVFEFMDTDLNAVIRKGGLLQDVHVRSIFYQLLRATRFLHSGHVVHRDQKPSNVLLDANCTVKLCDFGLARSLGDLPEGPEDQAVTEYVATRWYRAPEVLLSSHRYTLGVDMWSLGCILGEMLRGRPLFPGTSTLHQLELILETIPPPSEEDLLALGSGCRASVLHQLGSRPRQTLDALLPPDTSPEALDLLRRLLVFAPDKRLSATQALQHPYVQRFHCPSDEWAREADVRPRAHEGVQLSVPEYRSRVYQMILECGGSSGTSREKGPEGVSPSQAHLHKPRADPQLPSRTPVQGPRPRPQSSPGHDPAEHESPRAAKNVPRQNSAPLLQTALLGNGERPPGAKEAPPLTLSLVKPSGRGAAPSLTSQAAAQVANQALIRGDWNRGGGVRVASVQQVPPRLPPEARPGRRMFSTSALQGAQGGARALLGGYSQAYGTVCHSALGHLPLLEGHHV

[3] = target: T3, Discoidin domain-containing receptor 2 (Homo sapiens) (UniProt Q16832); assay: Competitive binding affinity to DDR2 (unknown origin) at 10 uM in presence of ATP relative to control
T3 sequence (whole entry): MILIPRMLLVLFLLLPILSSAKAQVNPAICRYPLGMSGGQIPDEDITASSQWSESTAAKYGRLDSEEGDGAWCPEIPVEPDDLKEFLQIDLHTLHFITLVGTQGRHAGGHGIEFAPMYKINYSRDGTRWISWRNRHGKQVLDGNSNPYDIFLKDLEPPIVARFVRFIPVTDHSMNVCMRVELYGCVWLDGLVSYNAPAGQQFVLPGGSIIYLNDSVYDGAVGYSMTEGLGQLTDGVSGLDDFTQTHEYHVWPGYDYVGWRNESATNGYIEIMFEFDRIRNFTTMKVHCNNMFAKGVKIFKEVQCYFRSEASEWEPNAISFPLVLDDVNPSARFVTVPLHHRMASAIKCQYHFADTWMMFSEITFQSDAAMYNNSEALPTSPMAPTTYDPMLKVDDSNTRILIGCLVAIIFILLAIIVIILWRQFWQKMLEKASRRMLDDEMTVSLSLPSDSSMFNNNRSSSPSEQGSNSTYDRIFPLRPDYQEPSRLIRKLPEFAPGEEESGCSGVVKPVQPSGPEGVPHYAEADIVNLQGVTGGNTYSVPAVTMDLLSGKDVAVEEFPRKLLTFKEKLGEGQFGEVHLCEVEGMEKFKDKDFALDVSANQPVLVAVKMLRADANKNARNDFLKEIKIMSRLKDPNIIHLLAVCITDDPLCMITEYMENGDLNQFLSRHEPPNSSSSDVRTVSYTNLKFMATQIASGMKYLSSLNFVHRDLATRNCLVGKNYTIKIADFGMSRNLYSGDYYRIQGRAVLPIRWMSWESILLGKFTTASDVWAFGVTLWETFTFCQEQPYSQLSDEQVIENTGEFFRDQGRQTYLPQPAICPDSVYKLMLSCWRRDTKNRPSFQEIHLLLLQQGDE

[4] = target: Serine/threonine-protein kinase pim-1 (Homo sapiens) (UniProt P11309); assay: Competitive binding affinity to PIM1 (unknown origin) at 10 uM in presence of ATP relative to control

Row | SMILES | inhibition [1] [%] | inhibition [2] [%] | inhibition [3] [%] | inhibition [4] [%]
1 | O[C@H]1CC[C@H](Nc2nccc(-n3nnc4ccccc43)n2)CC1 | < 50 | 99 | < 50 | 87
2 | CS(=O)(=O)CCCOc1cccc2c1ccn2-c1ccnc(N[C@H]2CC[C@H](C(=O)N3CCC(O)CC3)CC2)n1 | – | > 85 | – | –
3 | O[C@H]1CC[C@H](Nc2nccc(-n3ncc4ccccc43)n2)CC1 | 92 | 97 | < 50 | 96
4 | O[C@H]1CC[C@H](Nc2nccc(-c3n[nH]c4ccccc34)n2)CC1 | 100 | – | – | 99
5 | O[C@H]1CC[C@H](Nc2nccc(-n3ccc4ccccc43)n2)CC1 | < 50 | 91 | < 50 | 76
